Measurements: article PMC12059366 (Biomolecules & Therapeutics, 2025)
Values belong to the substance of their own block, whether it stands above or below them.

Tests used:
complementary DNAs = assay: Melting temperature; type: binding; details: 2 μM PNA-DNA duplex, 10 mM sodium phosphate pH 7.0, 0.1 M NaCl; absorbance at 260 nm, 25°C to 90°C at 1.0°C per minute
IL-8 = IL-8 level by ELISA in supernatants of IFNγ-treated human keratinocytes; type: cell-based; details: concentration-dependent, n=3
IL-6 = IL-6 level by ELISA in supernatants of IFNγ-treated human keratinocytes; type: cell-based; details: concentration-dependent, n=3
PGE2 = PGE2 level by ELISA in supernatants of IFNγ-treated human keratinocytes; type: cell-based; details: concentration-dependent, n=3
IDO1 = IDO1 gene expression by q-RT-PCR in IFNγ-treated human keratinocytes; type: cell-based; details: compound 24 h before IFNγ, n=3
Method in brief: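 Primary neonatal foreskin human keratinocytes in supplemented KBM Gold medium were pretreated with test PNA for 24 h, then given recombinant human IFNγ in KBM Gold basal medium. The control was scrambled PNA at 0.1 μM. RNA was extracted with TRIzol and RNeasy, then reverse-transcribed. IDO1 was measured by TaqMan q-RT-PCR against RPL13A using the Pfaffl method. Results are mean ± SD, n=3, t-test.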

IDO1 pre-mRNA = assay: IDO1 gene expression by q-RT-PCR in human keratinocytes; type: cell-based; details: non-cytotoxic concentrations (Fig. 2B, 2C), n=3

Tm (binding affinity to complementary DNA) (complementary DNAs): 72.07 °C
Substance: CG*^2TA*C*TTTGA*TTG*^2 [Compound 4]

Substance: Compound 2: modified PNA oligomer with cationic lipid-bearing nucleobases targeting IDO1 pre-mRNA (CTCCAAACCTTACG; PNA; cationic lipid-bearing nucleobases)
Tm (binding affinity to complementary DNA) (complementary DNAs): 82.07 °C
IL-8 level in cell culture supernatant (IL-8): effectively reduced
IL-6 level in cell culture supernatant (IL-6): effectively reduced
PGE2 level in cell culture supernatant (PGE2): effectively reduced
IDO1 expression (IDO1): significantly inhibits IDO1 expression
IDO1 gene expression, concentration-dependent analysis (IDO1 pre-mRNA): significant inhibitory effect
